Test [1] deals with 26S proteasome (Homo sapiens) (UniProt Q99460+P49721+P20618+P28074+P28062+P28065+P28072+O00487+P25786+P25787+P25788+P25789+P28066+P60900+O14818+Q8TAA3+P40306+A5LHX3+P49720+P28070+Q99436+Q16186+P35998+P62191+P43686+P62333+P17980+P62195+Q13200+O43242+O00232+O00231+Q15008+P51665+Q9UNM6+P55036+P48556+P60896). The test is described as follows: Inhibition of 26S proteasome in HEK293T cells expressing GFP-fused Ub G76V mutant assessed as increase in GFP fluorescence. It counts as cell-based. In a few lines: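 HEK 293T cells expressing G76V Ub-GFP, a fusion uncleavable by DUBs that reports ubiquitin-proteasome flux, treated with compound. GFP fluorescence was the read-out, with bortezomib as proteasome-inhibitor reference.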

The target of test [2] is Ubiquitin carboxyl-terminal hydrolase 9X (Homo sapiens) (UniProt Q93008). The test is described as follows: Inhibition of USP9x in human K562 cells assessed as decrease in Bcr-Abl expression at 50 uM measured after 2 hrs by Western blot analysis. It counts as cell-based. In a few lines: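 K562 cells treated with 50 μM compound for 2 h. Lysates were sonicated in SDS, and Bcr-Abl was immunoblotted with anti-Abl antibody.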
Sequence of Ubiquitin carboxyl-terminal hydrolase 9X (Homo sapiens) (Q93008 whole entry, the tested form may be a part): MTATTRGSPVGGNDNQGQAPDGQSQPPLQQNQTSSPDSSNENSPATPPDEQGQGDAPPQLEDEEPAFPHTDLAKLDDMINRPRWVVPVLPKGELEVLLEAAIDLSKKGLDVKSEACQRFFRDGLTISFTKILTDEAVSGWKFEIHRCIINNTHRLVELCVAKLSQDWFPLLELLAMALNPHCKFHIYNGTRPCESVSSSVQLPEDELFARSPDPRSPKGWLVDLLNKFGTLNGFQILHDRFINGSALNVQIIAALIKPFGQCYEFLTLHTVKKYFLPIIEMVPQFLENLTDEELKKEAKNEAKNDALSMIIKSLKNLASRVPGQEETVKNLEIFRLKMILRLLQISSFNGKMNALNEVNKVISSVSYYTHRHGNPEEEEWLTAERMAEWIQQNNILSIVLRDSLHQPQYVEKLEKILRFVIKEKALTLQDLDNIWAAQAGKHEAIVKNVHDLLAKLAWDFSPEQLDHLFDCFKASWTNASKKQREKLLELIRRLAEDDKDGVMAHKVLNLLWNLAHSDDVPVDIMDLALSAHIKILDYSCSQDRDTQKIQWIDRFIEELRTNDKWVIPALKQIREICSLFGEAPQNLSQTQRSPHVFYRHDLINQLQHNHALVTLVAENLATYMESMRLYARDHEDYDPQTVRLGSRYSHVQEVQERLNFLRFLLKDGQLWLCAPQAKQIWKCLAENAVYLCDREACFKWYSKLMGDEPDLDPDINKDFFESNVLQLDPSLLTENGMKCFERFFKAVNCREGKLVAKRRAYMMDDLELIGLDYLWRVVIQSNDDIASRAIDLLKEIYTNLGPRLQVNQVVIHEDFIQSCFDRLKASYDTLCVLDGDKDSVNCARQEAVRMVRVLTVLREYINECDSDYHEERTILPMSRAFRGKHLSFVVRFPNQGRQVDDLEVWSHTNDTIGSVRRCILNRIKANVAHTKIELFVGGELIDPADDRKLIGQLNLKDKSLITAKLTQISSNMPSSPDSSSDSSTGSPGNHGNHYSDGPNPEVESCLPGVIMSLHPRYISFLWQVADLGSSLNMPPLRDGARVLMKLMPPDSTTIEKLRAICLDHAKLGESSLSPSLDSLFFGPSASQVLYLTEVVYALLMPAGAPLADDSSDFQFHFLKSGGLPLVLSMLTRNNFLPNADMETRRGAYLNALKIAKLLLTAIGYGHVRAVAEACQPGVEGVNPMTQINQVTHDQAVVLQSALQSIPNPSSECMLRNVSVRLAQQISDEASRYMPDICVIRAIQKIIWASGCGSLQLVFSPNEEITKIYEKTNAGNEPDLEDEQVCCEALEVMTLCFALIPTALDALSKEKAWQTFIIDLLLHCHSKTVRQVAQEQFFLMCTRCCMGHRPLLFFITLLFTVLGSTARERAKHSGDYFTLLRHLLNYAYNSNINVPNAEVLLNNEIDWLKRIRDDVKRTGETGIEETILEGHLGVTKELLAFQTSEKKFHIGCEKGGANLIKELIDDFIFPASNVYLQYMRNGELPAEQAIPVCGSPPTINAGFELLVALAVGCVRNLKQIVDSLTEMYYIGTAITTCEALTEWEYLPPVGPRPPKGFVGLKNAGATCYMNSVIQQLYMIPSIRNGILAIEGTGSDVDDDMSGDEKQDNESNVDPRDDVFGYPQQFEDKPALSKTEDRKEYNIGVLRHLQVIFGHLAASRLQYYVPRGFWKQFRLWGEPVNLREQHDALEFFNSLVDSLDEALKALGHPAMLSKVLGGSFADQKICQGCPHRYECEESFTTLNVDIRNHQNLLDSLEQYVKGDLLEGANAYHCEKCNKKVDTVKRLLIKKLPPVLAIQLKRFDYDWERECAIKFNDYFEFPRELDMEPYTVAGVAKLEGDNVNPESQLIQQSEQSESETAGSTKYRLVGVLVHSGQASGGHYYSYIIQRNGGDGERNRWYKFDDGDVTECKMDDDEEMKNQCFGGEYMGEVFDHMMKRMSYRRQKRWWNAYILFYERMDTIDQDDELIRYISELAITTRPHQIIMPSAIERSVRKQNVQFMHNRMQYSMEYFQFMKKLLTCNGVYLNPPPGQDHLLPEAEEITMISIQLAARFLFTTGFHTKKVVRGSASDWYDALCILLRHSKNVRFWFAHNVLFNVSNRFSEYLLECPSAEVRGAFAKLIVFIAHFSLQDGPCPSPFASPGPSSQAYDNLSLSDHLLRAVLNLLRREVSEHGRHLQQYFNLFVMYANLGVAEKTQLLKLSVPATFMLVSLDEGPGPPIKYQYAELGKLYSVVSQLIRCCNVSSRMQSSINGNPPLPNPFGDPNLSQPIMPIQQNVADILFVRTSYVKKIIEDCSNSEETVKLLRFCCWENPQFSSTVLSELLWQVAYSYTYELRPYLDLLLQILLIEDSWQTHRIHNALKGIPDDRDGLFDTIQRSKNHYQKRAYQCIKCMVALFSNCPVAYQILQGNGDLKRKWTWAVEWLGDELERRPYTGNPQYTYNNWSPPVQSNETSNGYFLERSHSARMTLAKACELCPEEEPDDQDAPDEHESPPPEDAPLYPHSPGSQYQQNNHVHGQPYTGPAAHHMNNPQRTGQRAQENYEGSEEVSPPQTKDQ

For test [3], the target named is T1, Ubiquitin carboxyl-terminal hydrolase 8 (Homo sapiens) (UniProt P40818).
T1 sequence (whole entry): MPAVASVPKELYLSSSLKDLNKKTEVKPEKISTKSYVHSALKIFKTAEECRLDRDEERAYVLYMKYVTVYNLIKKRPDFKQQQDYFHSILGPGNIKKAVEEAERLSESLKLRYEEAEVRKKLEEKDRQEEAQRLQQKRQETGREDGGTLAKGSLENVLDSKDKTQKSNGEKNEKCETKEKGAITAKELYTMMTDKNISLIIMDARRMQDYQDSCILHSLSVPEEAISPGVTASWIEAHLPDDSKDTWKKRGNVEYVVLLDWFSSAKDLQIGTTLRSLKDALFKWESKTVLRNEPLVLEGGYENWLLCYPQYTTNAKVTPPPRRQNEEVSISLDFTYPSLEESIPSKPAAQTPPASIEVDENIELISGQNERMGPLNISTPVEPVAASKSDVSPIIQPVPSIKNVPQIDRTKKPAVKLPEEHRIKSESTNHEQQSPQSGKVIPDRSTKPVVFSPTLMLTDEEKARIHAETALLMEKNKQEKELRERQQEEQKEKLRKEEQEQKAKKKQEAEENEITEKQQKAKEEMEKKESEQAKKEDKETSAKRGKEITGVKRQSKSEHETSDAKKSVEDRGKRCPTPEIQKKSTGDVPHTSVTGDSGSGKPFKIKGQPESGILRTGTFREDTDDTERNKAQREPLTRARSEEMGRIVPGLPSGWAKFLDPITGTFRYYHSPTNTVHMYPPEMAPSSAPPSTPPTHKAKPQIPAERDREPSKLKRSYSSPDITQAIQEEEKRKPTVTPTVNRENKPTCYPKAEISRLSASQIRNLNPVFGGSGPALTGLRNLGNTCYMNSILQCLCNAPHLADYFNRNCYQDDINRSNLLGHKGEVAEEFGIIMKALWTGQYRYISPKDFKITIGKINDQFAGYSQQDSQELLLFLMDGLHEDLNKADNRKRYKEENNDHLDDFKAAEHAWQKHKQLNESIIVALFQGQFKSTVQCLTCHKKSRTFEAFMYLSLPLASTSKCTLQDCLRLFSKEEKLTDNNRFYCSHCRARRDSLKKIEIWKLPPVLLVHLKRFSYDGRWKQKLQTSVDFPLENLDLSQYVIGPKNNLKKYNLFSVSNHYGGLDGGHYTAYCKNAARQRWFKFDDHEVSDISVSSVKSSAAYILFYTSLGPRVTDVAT
The test is described as follows: Inhibition of USP8 in HEK293T cell lysates at 25 uM using HA-tagged vinyl-sulfone as substrate preincubated for 19 to 60 mins followed by substrate addition and measured after 19 to 25 mins by Western blot analysis. The class given is subcellular. Particulars: Lysate.

For test [4], the system named is Ficin (Ficus carica). Description: Inhibition of fig ficin at 100 uM using Z-Arg-AMC as substrate preincubated for 30 mins followed by substrate addition by fluorescence assay.
In test [5] the target is Ubiquitin carboxyl-terminal hydrolase isozyme L5 (Homo sapiens) (UniProt Q9Y5K5). Description: Inhibition of UCHL5 in HEK293T cell lysates assessed as enzyme recovery at 250 uM using HA-tagged vinyl-sulfone as substrate preincubated for 40 mins followed by 10-fold dilution and subsequent substrate addition measured within 15 mins by Western blot analysis. To be noted: Lysate. The class given is subcellular.
Sequence of Ubiquitin carboxyl-terminal hydrolase isozyme L5 (Homo sapiens) (Q9Y5K5 whole entry): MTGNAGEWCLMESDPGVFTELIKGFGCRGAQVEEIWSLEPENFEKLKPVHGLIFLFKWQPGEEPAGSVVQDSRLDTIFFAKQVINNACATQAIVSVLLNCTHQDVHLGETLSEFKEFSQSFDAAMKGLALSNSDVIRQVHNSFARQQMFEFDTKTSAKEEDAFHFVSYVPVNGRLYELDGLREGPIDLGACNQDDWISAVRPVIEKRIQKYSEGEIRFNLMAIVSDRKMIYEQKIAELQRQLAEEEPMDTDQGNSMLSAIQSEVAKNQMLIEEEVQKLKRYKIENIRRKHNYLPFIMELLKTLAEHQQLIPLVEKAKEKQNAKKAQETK

The target in test [6] is Ubiquitin carboxyl-terminal hydrolase 9X (Homo sapiens) (UniProt Q93008). The test is described as follows: Inhibition of recombinant His6-tagged USP9x catalytic domain (unknown origin) using Ub-AMC as substrate by fluorescence assay. To be noted: TDE = time-dependent effect.
In test [7] the target is Ubiquitin carboxyl-terminal hydrolase 17-like protein 24 (Homo sapiens) (UniProt Q0WX57). The test is described as follows: Inhibition of USP17 in HEK293T cell lysates at 25 uM using HA-tagged vinyl-sulfone as substrate preincubated for 19 to 60 mins followed by substrate addition and measured after 19 to 25 mins by Western blot analysis. Particulars: Lysate. The class given is subcellular. For orientation: A western blot detects proteins with antibodies after separation by electrophoresis.
Sequence of Ubiquitin carboxyl-terminal hydrolase 17-like protein 24 (Homo sapiens) (Q0WX57 whole entry): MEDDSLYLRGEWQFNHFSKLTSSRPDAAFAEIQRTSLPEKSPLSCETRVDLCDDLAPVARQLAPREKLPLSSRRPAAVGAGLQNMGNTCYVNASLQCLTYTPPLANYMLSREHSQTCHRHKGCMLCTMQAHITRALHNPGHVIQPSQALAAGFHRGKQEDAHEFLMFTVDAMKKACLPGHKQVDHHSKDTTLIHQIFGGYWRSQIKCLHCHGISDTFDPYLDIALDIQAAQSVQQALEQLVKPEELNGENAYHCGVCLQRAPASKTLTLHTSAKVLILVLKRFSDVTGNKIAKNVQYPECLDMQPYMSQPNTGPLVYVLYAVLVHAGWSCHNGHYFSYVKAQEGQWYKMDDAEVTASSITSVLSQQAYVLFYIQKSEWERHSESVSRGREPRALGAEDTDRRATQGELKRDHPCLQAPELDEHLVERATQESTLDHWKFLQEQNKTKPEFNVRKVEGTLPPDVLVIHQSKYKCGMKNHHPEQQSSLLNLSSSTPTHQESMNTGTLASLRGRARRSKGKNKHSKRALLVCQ

For test [8], the target named is Ubiquitin carboxyl-terminal hydrolase 7 (Homo sapiens) (UniProt Q93009). The test is described as follows: Inhibition of USP7 in human MCF7 cells assessed as increase in p21 expression at 25 uM after 4 hrs by Western blot analysis. The class given is cell-based. In a few lines:
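MCF7 cells treated with compound for 4 h. Mdm2, p53 and p21 levels were determined by immunoblotting.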

Test [9] deals with Ubiquitin carboxyl-terminal hydrolase 28 (Homo sapiens) (UniProt Q96RU2). Description: Inhibition of USP28 in HEK293T cell lysates at 25 uM using HA-tagged vinyl-sulfone as substrate measured after 2 to 30 mins by Western blot analysis. It counts as subcellular. To be noted: Lysate. In a few lines: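 HEK 293T lysate (1.5 mg/ml) given compound (25 μM) or DMSO at the same time as HA-Ub-VS (1.5 μM). Aliquots withdrawn over time were run on SDS-PAGE and immunoblotted for HA.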

Molecules are shown by their SMILES. Calls of active or inactive are those of the source. The rule behind the calls is not given here.

Sequence of Ubiquitin carboxyl-terminal hydrolase 7 (Homo sapiens) (Q93009 whole entry, looked up): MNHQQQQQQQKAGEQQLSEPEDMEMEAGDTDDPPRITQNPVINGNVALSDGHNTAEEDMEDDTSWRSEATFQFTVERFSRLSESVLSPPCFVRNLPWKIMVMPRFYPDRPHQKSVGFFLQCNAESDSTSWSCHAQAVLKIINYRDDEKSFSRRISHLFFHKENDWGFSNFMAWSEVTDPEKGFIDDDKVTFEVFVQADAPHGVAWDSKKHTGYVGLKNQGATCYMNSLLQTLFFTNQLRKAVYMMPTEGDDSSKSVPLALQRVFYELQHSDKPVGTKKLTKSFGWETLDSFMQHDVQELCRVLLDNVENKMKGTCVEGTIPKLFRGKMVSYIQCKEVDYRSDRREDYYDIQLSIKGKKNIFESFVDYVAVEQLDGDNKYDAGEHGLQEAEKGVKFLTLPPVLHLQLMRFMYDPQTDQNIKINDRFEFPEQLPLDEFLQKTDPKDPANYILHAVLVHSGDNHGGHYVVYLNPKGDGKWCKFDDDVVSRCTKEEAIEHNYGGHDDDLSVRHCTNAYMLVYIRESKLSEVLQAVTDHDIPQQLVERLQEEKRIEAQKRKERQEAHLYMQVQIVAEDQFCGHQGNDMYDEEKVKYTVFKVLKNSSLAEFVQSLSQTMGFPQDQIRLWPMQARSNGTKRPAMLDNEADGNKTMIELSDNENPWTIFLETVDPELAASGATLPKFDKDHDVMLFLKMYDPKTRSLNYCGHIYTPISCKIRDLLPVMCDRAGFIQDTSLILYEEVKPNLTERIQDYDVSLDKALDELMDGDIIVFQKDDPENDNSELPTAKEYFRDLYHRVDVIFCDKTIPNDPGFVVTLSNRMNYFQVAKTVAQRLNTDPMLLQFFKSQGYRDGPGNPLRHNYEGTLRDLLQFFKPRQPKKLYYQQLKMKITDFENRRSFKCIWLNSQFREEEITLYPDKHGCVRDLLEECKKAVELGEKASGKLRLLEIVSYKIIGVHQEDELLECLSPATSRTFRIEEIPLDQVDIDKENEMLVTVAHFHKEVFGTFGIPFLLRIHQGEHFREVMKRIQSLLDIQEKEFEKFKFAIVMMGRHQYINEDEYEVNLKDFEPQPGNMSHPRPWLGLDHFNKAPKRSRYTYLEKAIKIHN

Turning to `NCc1ccc(OC(=O)Oc2ccc3ccccc3c2)cc1`, the inhibition result in test [1], in [4] and in test [9] was “inactive” throughout. For the same compound, the inhibition result in test [2], in test [3], in [5], in test [7] and in test [8] was “Active” each time. Also, the inhibition result in test [6] is “Tde”.

These data come from ChEMBL document CHEMBL4371052, “Diarylcarbonates are a new class of deubiquitinating enzyme inhibitor” (Bioorg Med Chem Lett, 2019).
